A short description of this data set: Toxicity liver stage against HepG2, at 10uM. The format is cell-based. The arrangement: test concentration 10 uM, cell line HepG2-A16-CD81EGFP. The following applies: human, HepG2-A16-CD81EGFP cells; read-out: INHIBITION
The gist of the method:
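Uninfected HepG2-A16-CD81EGFP cells, 3 × 10^3 per well, 1536-well, plated on prespotted compound at 10 μM final, parasite-free screening media added to match infected plates; puromycin 10 μM positive, DMSO 0.5% negative; run in parallel with 48 h PbLuc assay at 37 °C, 5% CO2; viability by CellTiter-Glo luminescence, normalized to controls.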

Regarding `CS(=O)(=O)N[C@@H]1CN(Cc2ccc3ccccc3c2)C[C@H]1O`, the cytotoxicity at 10 µM is -2.92%.
With `CC(=O)c1ccc(N2CCN(C(=O)NC(C)c3ccc(C)o3)CC2)cc1` (stereo unspecified), the cytotoxicity at 10 µM was 10.1%.
For `COc1ccc(-c2csc(-c3cccc(C(=O)O)c3)n2)cc1OC` the value was 3.31%; for `O=C(c1ccsc1)N1CCC2(CCN2Cc2ccc(F)cc2)C1` (stereo unspecified), -144%; for `Cc1c(Br)cccc1CSc1nnc(CO)n1C`, -40.5%.
For `COc1ccc(CN2C[C@H](N3CCCC3=O)[C@@H]3OCCC[C@@H]32)cc1` the value was 9.51%; for `O=C(c1ccnn1COc1ccc(Cl)cc1)N1CCCC1`, -2.34%; for `Cc1cc(OCC(=O)N2CCCC(c3ccn[nH]3)C2)no1` (stereo unspecified), 0.0241%.
With `Cc1nc(CN2CCN(C(=O)c3ccc(=O)n(C)c3)CC2)cs1`, the cytotoxicity at 10 µM is -2.95%.
For `O=C1CCC2(CCCN(C(=O)c3cnccn3)CC2)N1` (stereo unspecified), the cytotoxicity at 10 µM was -2.66%.
As for `CN(CCCn1cnc2c(N)ncnc21)Cc1ccccc1`, the cytotoxicity at 10 µM is -4.87%.
Turning to `Cc1csc2nc3n(c(=O)c12)CCN(Cc1ccccn1)CC3`, the cytotoxicity at 10 µM was -18.2%.
Turning to `Cc1ccccc1CN1CCCN(CCN2CCOC2=O)CC1`, the cytotoxicity at 10 µM is -7.53%.
On to `C[C@H]1C[C@@H]2CCN(C(=O)c3cccn3C)C[C@H]2O1`, for which the cytotoxicity at 10 µM was 10.1%.
`Cc1cnc(CN(C)C2CCN(Cc3nc4c(F)cccc4[nH]3)C2)o1` (stereo unspecified): the cytotoxicity at 10 µM was determined as 2.53%.
Next, `O=C(COCc1nc(-c2ccncc2)no1)N1CCCCC1`: 5.4%; `COc1ccc(C(=O)CCc2nc(C3CC3)no2)cc1`: -2.31%; `CC(=O)Nc1ccc(Cl)c(C(=O)N(C)C(C)c2ccon2)c1` (stereo unspecified): -48.7%.
On to `O=C(Cc1csc(-c2ccco2)n1)N1CCN(c2cnccn2)CC1`, for which the cytotoxicity at 10 µM was found to be 0.0241%.
For `CC(C)SCc1cccc(NC(=O)NCCc2nnc[nH]2)c1`, the cytotoxicity at 10 µM was -46.1%.
With `Cc1ccc(-c2noc([C@@H]3C[C@H](NC(=O)NC(C)C)CN3C)n2)cc1`, the cytotoxicity at 10 µM was determined as 3.31%.
For `Nc1cc2c(nn1)CCN(C(=O)CCc1ccc3c(c1)OCO3)C2`, the cytotoxicity at 10 µM came out at 3.23%.
For `O=C(c1ccc(S(=O)(=O)NCc2ccon2)cc1)N1CCOCC1` the value was 3.08%.
With `CCn1cnnc1CNC(=O)N1CCC(Cc2cccnc2)CC1`, the cytotoxicity at 10 µM came out at 4.38%.
Turning to `CC(C)=Cc1c(-c2ccccc2)ncn1CCS(C)(=O)=O`, the cytotoxicity at 10 µM is -3.15%.
Regarding `CCOC(=O)N1CCN(c2nc(CCN)nc3sc(C)c(C)c23)CC1`, the cytotoxicity at 10 µM is -43.4%.
Take `O=C(c1n[nH]c2c1CCC2)N1CCCC1c1nc(-c2ccccc2)no1` (stereo unspecified): the cytotoxicity at 10 µM was 6.43%.
`Cc1ccccc1N1CC2(CCN(S(=O)(=O)c3ccccc3)C2)CC1=O` (stereo unspecified): the cytotoxicity at 10 µM was 6.24%.
In the case of `CCOCCn1c(=O)[nH]c2cc(C(=O)N(C)Cc3nc(C)c[nH]3)ccc21`, the cytotoxicity at 10 µM worked out at 6.09%.
Next, `C[C@H]1C[C@@H]2CCN(CC3CCOCC3)C[C@H]2O1`: 10.3%; `OC(CN1CCCCCCC1)c1ccc(F)cc1` (stereo unspecified): -10.4%; `c1cncc(OC[C@]23COC[C@H]2CN(Cc2cccs2)C3)c1`: -13%.
For `CC(C)OCc1nn(CC2CC2)c2c1CN(Cc1ccco1)CC2` the value was -15.4%.
Next, `Cc1cc(CNC(=O)CC2CCN(C(C)C)CC2)n(C)n1`: -1.77%; `O=C(Nc1cc(F)ccc1OCC1CCCO1)N1CCCC1` (stereo unspecified): -6.49%; `COCCNC(=O)CCNC(=O)c1ccc(N2CCC(C)=N2)cc1`: 2.07%.
For `Cc1nc(C)n(CC2CCCN2Cc2cn3ccsc3n2)n1` (stereo unspecified), the cytotoxicity at 10 µM was -10.7%.
As to `O=C(NC[C@]12COC[C@H]1CN(Cc1nccs1)C2)N1CCCC1`, the cytotoxicity at 10 µM was -7.27%.
In the case of `CCSc1nnc([C@@H](N)CC(C)C)o1`, the cytotoxicity at 10 µM was -2.39%.
For the compound `CN(CC1=CCCN(CCc2ccccn2)C1)C(=O)c1ccco1`, the cytotoxicity at 10 µM is 1.7%.
For `Cc1cc(NC(=O)N2CCN(c3cccs3)CC2)ccc1C(N)=O`, the cytotoxicity at 10 µM is -7.79%.
`Cc1n[nH]c(C2CN(C(=O)c3cc(C)sc3C)CCO2)n1` (stereo unspecified): the cytotoxicity at 10 µM was found to be 3.35%.
Regarding `Cc1noc(CCNC(=O)NCc2ccc(N3CCCCC3)cc2)n1`, the cytotoxicity at 10 µM turned out to be 9.47%.
Regarding `COc1ncc(C2(O)CCN(Cc3cccs3)CC2)c(OC)n1`, the cytotoxicity at 10 µM worked out at 1.9%.
Consider `CC(C(=O)NCC1(c2c(F)cccc2F)CCCC1)S(C)(=O)=O` (stereo unspecified), for which the cytotoxicity at 10 µM came to 8.14%.
In the case of `CC(NC(=O)NCCCc1n[nH]c(N)c1C#N)c1ccccc1F` (stereo unspecified), the cytotoxicity at 10 µM is -3.6%.
Take `COc1ccc(-c2cc(C3CCN(C(C)=O)CC3)ccn2)cc1`: the cytotoxicity at 10 µM was -5.05%.
Take `O=C1NC[C@H]2CN(Cc3ccnc4ccccc34)CCN12`: the cytotoxicity at 10 µM was -3.66%.
As to `CN(Cc1cc(Br)cs1)Cc1nnsc1Cl`, the cytotoxicity at 10 µM is -7.38%.
For `CCc1nc(C2CCCN2C(=O)c2ccc(=O)n(CC)n2)no1` (stereo unspecified) the value was 2.72%; for `Fc1ccc(-c2nnc(CNC3CCc4ncnn4C3)o2)cc1` (stereo unspecified), -3.67%; for `CN(C)c1cc(CNC(=O)CC2CCCCC2)ccn1`, 9.24%.
Next, `CCN1CCN(C2CCN(C(C(N)=O)c3ccccc3)CC2)C1=O` (stereo unspecified): -10.3%.
For `Cc1cc(C(=O)N2CCC(c3nccn3Cc3ccccn3)CC2)no1` the value was -1.85%; for `CCN1CCC2(CC1)CC(Nc1ncccn1)CO2` (stereo unspecified), -21.6%; for `O=C(N1CCCC1)N1C[C@@H](OCc2cccnc2)[C@H]2OCCC[C@H]21`, 4.85%.
As to `CCN(C)C(=O)c1coc(COc2ccccc2)n1`, the cytotoxicity at 10 µM came out at 3.36%.
For `COC(=O)[C@@H](NC(=O)c1coc(COc2cccc(F)c2)n1)C(C)C` the value was -142%; for `CCS(=O)(=O)N1Cc2nccn2CC(COc2cccnc2)C1` (stereo unspecified), -2.34%; for `Cc1cc2c(=O)n3c(nc2s1)CCN(Cc1c[nH]cn1)CC3`, -17.6%.
In the case of `Cc1ccccc1CN(C)C(=O)CN1CCCCC1Cn1cncn1` (stereo unspecified), the cytotoxicity at 10 µM was 8.44%.
With `CNS(=O)(=O)CC(=O)N(Cc1c(F)cccc1Cl)C1CC1`, the cytotoxicity at 10 µM came out at 4.71%.
In the case of `CCOCCn1c(=O)n(CCC(C)C)c2ncc(C(=O)O)cc21`, the cytotoxicity at 10 µM came out at 2.62%.
Next, `COCC1CC2(CCN(C(=O)c3ccccc3C)CC2)CN1C(C)C` (stereo unspecified): 7.77%.
Consider `COC1CCN(C(=O)Cn2ncc(N3CCCCC3)cc2=O)C1` (stereo unspecified), for which the cytotoxicity at 10 µM is -2.69%.
Take `CCCc1nc(CNC(=O)Cc2cc(C)no2)cs1`: the cytotoxicity at 10 µM is -11.5%.
Next, `Cc1nc2n(n1)CC(NCC(=O)NCC1(c3ccccc3)CC1)CC2` (stereo unspecified): -6.52%; `Cn1ccc(C(=O)NCc2ccccc2CN2CCCCC2)cc1=O`: -2.51%.
As to `CCN(CC)S(=O)(=O)N1CC[C@H](c2ccccc2)[C@H]2NCCCC[C@H]21`, the cytotoxicity at 10 µM is -39.5%.
For `Cc1cc(C)c(CNC(=O)CC2CCCO2)c(=O)[nH]1` (stereo unspecified), the cytotoxicity at 10 µM was -10.7%.
On to `CN(C)[C@H]1C[C@@H](Cc2cc(-c3ccc(F)cc3)on2)C1(C)C`, for which the cytotoxicity at 10 µM is -12.3%.
For `O=C(Cc1cccc(O)c1)NC1CCN(c2cccc(Cl)c2)C1` (stereo unspecified), the cytotoxicity at 10 µM came out at 17.1%.
As for `COc1c(C)cnc(CNC(=O)CCOCc2ccccc2)c1C`, the cytotoxicity at 10 µM is -4.31%.
On to `CCN(Cc1csc(CS(C)(=O)=O)n1)c1cccc(F)c1`, for which the cytotoxicity at 10 µM was 7.25%.
In the case of `Cc1cc(F)cc(NC(=O)N(C)CC(C)(CO)CO)c1`, the cytotoxicity at 10 µM was -1.44%.
Turning to `CCC(CC)c1cc(C(=O)N2CCCC(n3cncn3)C2)on1` (stereo unspecified), the cytotoxicity at 10 µM was -13.1%.
With `CC(C)CC(C)N(C)Cc1nnc(-c2ccco2)o1` (stereo unspecified), the cytotoxicity at 10 µM is 6.07%.
As for `Cc1nc(CO[C@@H]2CN(Cc3cnn(C)c3)[C@@H]3COC[C@@H]32)cs1`, the cytotoxicity at 10 µM is -7.06%.
For `CCC[C@H]1CN(Cc2cscn2)C[C@@H]1NC(=O)C1(COC)CCC1`, the cytotoxicity at 10 µM is -5.69%.
For `Cc1ccc(CN2CCn3c(C(=O)N(C)C)cnc3C2)s1`, the cytotoxicity at 10 µM amounted to 5.97%.
For `CS(=O)(=O)N1CCc2[nH]cnc2C12CCN(C1CCOCC1)CC2`, the cytotoxicity at 10 µM is -4.52%.
Regarding `CS(=O)(=O)c1nccn1Cc1ccncc1`, the cytotoxicity at 10 µM was 14.5%.
On to `CN(Cc1ccc2nonc2c1)C(=O)CCc1cc2n(n1)CCCNC2`, for which the cytotoxicity at 10 µM was -9.46%.
Turning to `CCCN1CCN(CC(O)c2ccc(OC(F)(F)F)cc2)CC1` (stereo unspecified), the cytotoxicity at 10 µM is -20.5%.
Regarding `CCCSc1nc(N)c(NC(=O)c2ccc(OC)c(OC)c2)c(=O)[nH]1`, the cytotoxicity at 10 µM was -8.7%.
Consider `CSc1ccc(C(=O)N2CC(=O)N(Cc3cccs3)CC(O)C2)cc1` (stereo unspecified), for which the cytotoxicity at 10 µM stood at 2.31%.
With `Cc1ccc2cc(CN(C)Cc3ncc[nH]3)c(=O)[nH]c2c1`, the cytotoxicity at 10 µM turned out to be 1.75%.
For `O=S(=O)(c1cccc(Cl)c1)N1CCCC(Cn2cncn2)C1` (stereo unspecified), the cytotoxicity at 10 µM was -7.21%.
`Cn1cc(CN2CCC(c3ccncc3)CC2)cn1`: the cytotoxicity at 10 µM came out at 0.26%.
Take `CC(Cc1ccccc1Cl)NC(=O)Nc1cnn(CC(N)=O)c1` (stereo unspecified): the cytotoxicity at 10 µM is -4.23%.
`Cc1nnc(CN(C)CC(=O)N2CCCC(C(F)(F)F)C2)n1C` (stereo unspecified): the cytotoxicity at 10 µM was 4.49%.
As to `O=S(=O)(NC[C@H]1C[C@@H]2CCN1C[C@@H]2CN1CCCCC1)c1ccccc1`, the cytotoxicity at 10 µM was -4.32%.
For `Cc1nn(C)cc1CN1CCC(c2ncc(Cl)cc2S(C)(=O)=O)CC1` the value was -0.1%; for `Cc1nn(-c2ccc(C(=O)O)cc2)c2c1C(c1ccsc1)SCC(=O)N2` (stereo unspecified), 0.153%; for `COCCCC1(C(=O)O)CCCN(Cc2cc3c(cc2C)OCCO3)C1` (stereo unspecified), -2.3%.
For the compound `COc1ccc(CCNC(=O)C(C)Nc2ccc(C)c(C)c2)cc1` (stereo unspecified), the cytotoxicity at 10 µM stood at 2.7%.

Values taken from ChEMBL document CHEMBL4513216, “Probing the Open Global Health Chemical Diversity Library for Multistage-Active Starting Points for Next-Generation Antimalarials” (ACS Infect Dis, 2020).
